The source of these data is ChEMBL document CHEMBL1125216, “Potent, orally active imidazo[4,5-b]pyridine-based angiotensin II receptor antagonists” (J Med Chem, 1991).

For assay [1], the target named is Type-1 angiotensin II receptor (Rattus norvegicus) (UniProt P25095). In words: The compound was tested for inhibition of angiotensin II receptor induced pressor response in rat after intravenous administration.
Assay [2] concerns the target Type-1 angiotensin II receptor (Oryctolagus cuniculus) (UniProt P34976). As to the kind of experiment: Binding affinity towards Angiotensin receptor from rabbit aorta.
In assay [3] the test system is Rattus norvegicus. In words: Percentage peak pressor response in rat after intravenous administration at a dose of 0.3 mg/kg of the compound. Type of assay: functional. The essentials:
(§1)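 Male Sprague-Dawley rats (300–400 g), conscious, with arterial (blood pressure) and venous (dosing) catheters. Pressor responses to AII 0.1 μg/kg iv recorded before and after iv compound. Vehicle: saturated NaHCO3 15%, saline 35%, water 50%.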

Assay [4] relates to Rattus norvegicus. In words: Percentage peak pressor response in rat after intravenous administration at a dose of 0.03 mg/kg of the compound. The assay is classed as functional. In a few lines: as §1
The test system of assay [5] is Rattus norvegicus. As to the kind of experiment: Percentage peak pressor response in rat after peroral administration at a dose of 0.3 mg/kg of the compound. The assay is classed as functional. The settings on record: route oral. The essentials:
(§2)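 Conscious male Sprague-Dawley rats (300–400 g) fitted with arterial and venous catheters. Compound given orally as a suspension in 1 N NaOH–0.5% methocel (10:90). Pressor response to AII (0.1 μg/kg iv) measured before and after dosing. Peak inhibition of the AII response is expressed as a percentage at each dose.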

In assay [6] the test system is Rattus norvegicus. In words: Percentage peak pressor response in rat after intravenous administration at a dose of 0.1 mg/kg of the compound. Type of assay: functional. In a few lines:
as §1

In assay [7] the test system is Rattus norvegicus. As to the kind of experiment: Percentage peak pressor response in rat after peroral administration at a dose of 0.03 mg/kg of the compound. Type of assay: functional. The settings on record: route oral. The essentials:
as §2

The subject of assay [8] is Rattus norvegicus. As to the kind of experiment: Percentage peak pressor response in rat after peroral administration at a dose of 0.1 mg/kg of the compound. Type of assay: functional. As to conditions: route oral. The essentials: as §2

Sequence of Type-1 angiotensin II receptor (Rattus norvegicus) (P25095 whole entry, looked up): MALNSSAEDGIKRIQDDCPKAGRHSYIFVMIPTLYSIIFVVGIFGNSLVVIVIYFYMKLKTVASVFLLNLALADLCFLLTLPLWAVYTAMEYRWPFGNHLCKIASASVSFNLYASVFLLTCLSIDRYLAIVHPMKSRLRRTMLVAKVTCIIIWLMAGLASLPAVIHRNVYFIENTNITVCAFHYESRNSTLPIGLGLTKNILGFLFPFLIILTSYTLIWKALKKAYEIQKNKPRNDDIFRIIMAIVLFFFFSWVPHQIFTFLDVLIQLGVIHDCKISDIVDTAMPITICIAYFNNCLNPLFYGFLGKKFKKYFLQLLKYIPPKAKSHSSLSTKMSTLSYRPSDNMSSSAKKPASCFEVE
Sequence of Type-1 angiotensin II receptor (Oryctolagus cuniculus) (P34976 whole entry, looked up): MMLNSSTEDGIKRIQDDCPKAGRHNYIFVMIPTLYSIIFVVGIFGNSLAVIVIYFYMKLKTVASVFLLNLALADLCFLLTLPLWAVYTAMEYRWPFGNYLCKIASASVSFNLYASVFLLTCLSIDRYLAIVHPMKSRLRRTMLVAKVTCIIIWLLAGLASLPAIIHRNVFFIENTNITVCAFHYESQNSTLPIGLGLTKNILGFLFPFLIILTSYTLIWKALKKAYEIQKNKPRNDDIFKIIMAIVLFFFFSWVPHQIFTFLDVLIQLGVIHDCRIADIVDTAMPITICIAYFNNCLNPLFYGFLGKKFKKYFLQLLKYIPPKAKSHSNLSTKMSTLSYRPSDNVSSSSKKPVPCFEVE

In assay [1], `CCCc1nc2c(C)cc(C)nc2n1Cc1ccc(-c2ccccc2-c2nn[nH]n2)cc1` displayed an ED50 of 0.087 mg/kg. The molecule further registered an IC50 in assay [2] of 0.3 nM.
`CCCCC1=NC(Cl)C(C(=O)O)N1Cc1ccc(-c2ccccc2-c2nn[nH]n2)cc1` (stereo not given): the concentration for half-maximal inhibition (IC50) in assay [2] amounted to 6 nM.
Turning to `CCCc1nc2c(C)ccnc2n1Cc1ccc(-c2ccccc2-c2nn[nH]n2)cc1`, the IC50 in assay [2] came out at 1 nM. Compared with the last molecule, the IC50 is about 6-fold lower.
As to `CCc1nc2c(C)cc(C)nc2n1Cc1ccc(-c2ccccc2-c2nn[nH]n2)cc1` [L-158809], the Peak inhibition is reported as 99% in the assay on Rattus norvegicus [3]; 36% with Rattus norvegicus [4]; 92% in the assay with Rattus norvegicus [5]; 85% in the assay on Rattus norvegicus [6]; 52% in the assay on Rattus norvegicus [7]; 75% with Rattus norvegicus [8].
`CCCc1nc2cccnc2n1Cc1ccc(-c2ccccc2-c2nn[nH]n2)cc1` showed a concentration for half-maximal inhibition (IC50) in assay [2] of 8 nM.
Consider `CCCCc1nc2c(C)cc(C)nc2n1Cc1ccc(-c2ccccc2-c2nn[nH]n2)cc1`, for which, in assay [1], the ED50 was 0.45 mg/kg. Besides, the IC50 in assay [2] came to 0.5 nM.
In turn, `CCCc1nc2ccc(C)nc2n1Cc1ccc(-c2ccccc2-c2nn[nH]n2)cc1` displayed an ED50 in assay [1] of 1 mg/kg. This molecule also showed an IC50 in assay [2] of 2 nM.

In general, ED50 refers to the dose at which the effect has come halfway, by size or by number of responders. Low values mean greater potency, high ones weaker potency. Broadly, the IC50 is the concentration that inhibits the measured activity by half.
